# Screening data from PubChem.
# GPR7 antag – blocks human GPR7 receptor signaling; GPR7-expressing cells, fluorescence antagonist assay; inhibition, % at 4.4 µM; 1.1% of 290,000 active; P48145; in the data active = inhibition above about 16%, passing the limit was not always enough;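 note: cells stimulated with the agonist NPW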
# CHO parental Ca – counter-screen for OX1R antagonists: effect in parental CHO cells; parental CHO-K1, ATP-induced calcium, Fluo-8 fluorescence; inhibition, % at 5.6 µM; 0.63% of 330,000 active;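 active = inhibition above that plate's mean sample inhibition plus 3 SD, cut at about 26% in these data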
#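 Test system: untransfected parental CHO cell line; also added: ATP stimulus; dosing: 5.6 µM, single dose; signal: calcium-sensitive Fluo-8 fluorescence; measure: percent inhibition of ATP-evoked calcium rise, normalized to controls; benchmarks: low control ATP plus DMSO, high control DMSO only; replication: one well per compound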
# OX1R antag-1 – human HCRTR1 antagonism; AID 434989; CHO/OX1R cells, Fluo-8 calcium fluorescence, orexin A; 0.43% of 330,000 active; O43613; inhibition, % at 5 µM;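 active = inhibition above its plate's threshold, mean inhibition of all tested compounds on the plate plus 3 SD, cut at about 37% in these data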
# Target sequence (O43613 whole entry, looked up): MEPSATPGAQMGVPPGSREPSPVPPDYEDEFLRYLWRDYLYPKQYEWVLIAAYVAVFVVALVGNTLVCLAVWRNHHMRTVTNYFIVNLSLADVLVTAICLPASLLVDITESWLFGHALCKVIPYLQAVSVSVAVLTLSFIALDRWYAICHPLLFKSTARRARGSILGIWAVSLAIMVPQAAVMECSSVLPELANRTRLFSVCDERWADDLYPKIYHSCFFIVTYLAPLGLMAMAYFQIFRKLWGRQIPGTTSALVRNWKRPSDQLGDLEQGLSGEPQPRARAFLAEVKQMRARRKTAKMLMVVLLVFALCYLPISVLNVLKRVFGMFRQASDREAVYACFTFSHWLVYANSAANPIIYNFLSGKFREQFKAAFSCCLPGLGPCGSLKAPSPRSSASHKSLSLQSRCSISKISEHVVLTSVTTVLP
# EP2 antag – EP2 receptor (human) inhibition | P43116 | C6 glioma cells expressing human EP2, cAMP TR-FRET; cells stimulated with saturating PGE2 | inhibition, % at 25 µM | 0.52% of 260,000 active | AID 1422;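 active = percent inhibition above 40 after rounding to a whole number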;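 note: rat C6 glioma host cells with rolipram phosphodiesterase inhibitor present; the protocol text gives 20 µM as final concentration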
# OX1R antag-2 – blocks the human orexin 1 receptor; 1.8% of 330,000 active; O43613; OX1R-expressing cells, FRET antagonist read-out; inhibition, % at 6.6 µM; in the data active = inhibition mostly above about 38%, no sharp cut-off; inactive = mostly below about 40%
# EP2 modulator – modulates human prostaglandin E2 receptor EP2 signaling. P43116. EP2-expressing cells, cAMP HTRF FRET, PGE2 co-stimulation. induction, % at 25 µM. 0.83% of 260,000 active. AID 940;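 active = compounds whose cAMP rise, as percent of the full-agonist control response, exceeds 60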;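 note: rat C6 glioma line stably carrying human EP2 under a CMV promoter; the protocol text gives 20 µM as final concentration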
# Numbers stand for hits; . = inactive; / = not tested or not shown. Most compounds without a hit are left out; they make up all but 3.7% or so of the library.
SMILES,GPR7 antag,CHO parental Ca,OX1R antag-1,EP2 antag,OX1R antag-2,EP2 modulator
CC1CC(C)CN(C(=O)CSc2nc3ccsc3c(=O)n2Cc2ccccn2)C1 (stereo unspecified),.,.,.,.,.,.
N#C/C(=C\c1c[nH]c2ccc(Br)cc12)c1ccccn1,.,.,60,/,83,/
COc1ccc2nc3ccccc3nc2c1NC(=O)c1ccccc1Cl,.,.,.,.,51,.
O=c1[nH]c(-c2ccccc2)cnc1-c1ccccc1,/,.,.,/,.,/
CC(Sc1nnc2c(n1)[nH]c1ccccc12)C(=O)N(C)C1CCCCC1 (stereo unspecified),.,.,.,/,.,/
COc1cc(C(=O)NC(CCSC)C(=O)OCC(=O)NC(=O)C2CCCCC2)cc(OC)c1OC (stereo unspecified),.,.,.,.,.,.
O=C(NCCc1cn2ccccc2n1)c1cc(COc2ccc3ncccc3c2)on1,.,46.7,46.6,.,64.6,.
CCOC(=O)C(=CNc1cc(C)ccc1-n1cccc1)C(=O)OCC,.,.,.,.,.,64.7
O=C(N/C(=C\c1ccc([N+](=O)[O-])cc1)C(=O)N1CCCCC1)c1ccccc1,.,.,.,.,75,.
CCCCOc1ncnc2c1[nH]c1ccc(F)cc12,.,32,.,.,.,.
CN(c1ccccc1)S(=O)(=O)c1cccc(NC(=O)CN2CCCc3ccccc32)c1,.,32.9,.,.,.,.
Cc1cccc2cc(C(c3nnnn3Cc3ccccc3)N3CCCc4ccccc43)c(=O)[nH]c12 (stereo unspecified),.,.,.,.,.,.
N#C/C(=N/Nc1ccc(OC(F)(F)F)cc1)C(N)=S,.,.,41,.,54,.
COc1ccc(-c2noc(C3CCCN(S(=O)(=O)c4cccc(Cl)c4C)C3)n2)cc1OC (stereo unspecified),.,.,.,.,45,.
Cc1cc(OCc2cc(C(=O)N3CCC(Oc4cccnc4)CC3)no2)cc(C)c1Cl,.,55.7,.,/,.,/
CC(=O)OCCCNc1cc(Sc2ccc(C)cc2)c2nonc2c1[N+](=O)[O-],.,.,.,.,.,.
COc1cccc(NC(=S)N2CCN(c3ccc([N+](=O)[O-])cc3)CC2)c1,.,.,.,.,.,.
CC(C)c1cc(-c2cc(C(=O)Nc3ccccc3)on2)nc(NCC2CC2)n1,/,.,.,.,.,/
c1coc(-c2nnc(SCc3cn4ccccc4n3)o2)c1,.,.,.,.,.,.
CCCC(c1nnnn1Cc1ccccc1)N(Cc1cc2cccc(C)c2[nH]c1=O)C1CCCCC1 (stereo unspecified),/,/,/,.,/,69
CCN(CC)c1ccc(NC(=O)COC(=O)CCC(=O)c2ccc(F)cc2)cc1,.,.,.,.,.,.
COc1ccc2cc3cc(C(=O)NCc4ccco4)oc3nc2c1,.,.,.,.,54,.
C=CS(=O)(=O)c1ccc(Oc2ccc(S(=O)(=O)C=C)cc2)cc1,35,.,.,72,.,.
CC(C)(C)c1ccc(OCC(=O)Nc2ccncc2)c(Br)c1,.,47,.,/,.,/
CC(C)(C)N(Cc1ccccc1)C(=O)COC(=O)c1ccc(N2CCCC2=O)cc1,/,.,.,/,.,/
SMILES,GPR7 antag,CHO parental Ca,OX1R antag-1,EP2 antag,OX1R antag-2,EP2 modulator
C/C(=N\Nc1nc(N2CCCCC2)nc(N2CCOCC2)n1)c1ccccc1O,.,.,.,.,.,64.4
CC(CCC(=O)O)C1CC[C@@]2(C)C3C(=O)CC4C(C)(C)C(O)CC[C@]4(C)C3C(=O)C[C@]12C (stereo partly specified),.,.,.,.,.,.
CN(C)Cc1ccc(F)cc1Sc1ccc(Cl)cc1Cl,.,.,.,.,.,62
O=C(NCCN1C(=O)S/C(=C/c2cccnc2)C1=O)C1CC(=O)N(Cc2ccccc2)C1 (stereo unspecified),.,.,.,.,53,.
COc1ccc(OC)c(NC(=O)c2cc3c(Cl)nc4ccccc4c3s2)c1,.,.,.,.,.,.
CCn1c(SCC(=O)Nc2ccc(NC(=O)c3ccccc3F)cc2)nnc1-c1cccnc1,/,/,/,.,/,.
O=C(Nc1sc2c(c1C(=O)O)CCCCC2)c1ccco1,.,.,.,.,.,.
Cc1cccc2cc(C(c3nnnn3Cc3ccccc3)N3CCc4ccccc43)c(=O)[nH]c12 (stereo unspecified),/,/,/,.,/,95
CCCCCCCCn1c2c(c(=N)c3ccccc31)CCC2,66.8,/,/,.,/,.
CC(C)OC(=O)c1ccc(NC(=O)c2cccs2)cc1,/,/,/,.,/,.
Cc1nc2ccccc2c2oc(C(=O)NCC3COc4ccccc4O3)cc12 (stereo unspecified),.,41,.,.,85,.
COc1ccc2[nH]c(C(=O)N/N=C/c3ccccc3OC)cc2c1,.,.,.,/,55.9,/
CC(C)C(NC(=O)C1CCCCC1)C(=O)NC1CCN(Cc2ccccc2)CC1 (stereo unspecified),.,/,/,.,/,.
Cc1nn(Cc2ccc(C(=O)N3CCN(C(=O)c4ccco4)CC3)o2)c(C)c1[N+](=O)[O-],.,.,.,/,66,/
CCOC(=O)COn1c(=O)c(-c2ccccc2)[n+]([O-])c2ccccc21,.,.,.,/,.,/
COc1ccc(C(C)=O)cc1CSc1nc2cc(C(=O)O)ccc2c(=O)n1Cc1ccccc1,.,.,.,.,.,64
CC1CCN(S(=O)(=O)c2cccc(C(=O)N(Cc3ccccc3)c3ccccn3)c2)CC1,19,.,.,.,.,.
COC(=O)c1ccc(COC(=O)c2ccccc2OC)cc1,.,.,.,.,.,.
Cc1cc(C)cc(SCc2noc(C(=O)NC(C)C)c2C(=O)O)c1,.,.,.,.,.,.
CNc1oc(-c2ccccc2Cl)nc1P(=O)(c1ccccc1)c1ccccc1,.,.,.,.,.,.
O=C(Cc1ccccc1)c1ccc(Cl)cc1,.,.,.,.,.,.
CN(Cc1ccccc1)C(=O)CN1C(=O)c2ccc([N+](=O)[O-])cc2C1=O,.,.,.,/,69.7,/
CC(C)OCCCNC(=O)CCC(=O)NNc1nc2ccccc2c2nc(-c3ccccc3)nn12,.,.,.,.,66,.
C/C(=N/NC(=O)CN1CCN(S(=O)(=O)c2ccc(Br)cc2)CC1)c1cccnc1,.,.,.,.,.,.
Cc1ccc(-c2cn3cccnc3n2)cc1NC(=O)c1c(-c2ccccc2Cl)noc1C,.,.,.,/,.,.
SMILES,GPR7 antag,CHO parental Ca,OX1R antag-1,EP2 antag,OX1R antag-2,EP2 modulator
CCCCC(=O)Nc1nc2ccc3nc(C)sc3c2s1,.,.,.,.,52,.
Cc1cccc(Oc2nc(-c3ccncc3)nc3ccccc23)c1,.,.,.,.,.,71.2
C/C(=N/OC(=O)C1CC1c1ccccc1)c1ccccc1 (stereo unspecified),.,.,.,.,.,.
O=[N+]([O-])c1ccc(CN2CCN(c3ccc([N+](=O)[O-])cc3)CC2)cc1,.,.,.,/,.,/
C=CCNC(=S)N(CC)c1cccc2ccccc12,.,.,.,.,.,.
Oc1ccc(-c2nc3ccccc3s2)cc1,.,.,.,.,.,.
COCCCNC(=O)CN(Cc1ccc(Cl)cc1)S(C)(=O)=O,.,.,.,.,.,.
CC(CC(=O)Nc1ccc(Cl)c([N+](=O)[O-])c1)c1ccccc1 (stereo unspecified),.,60,66,.,91,.
N/C(=N\OC(=O)c1cccc(Cn2cc(C(F)(F)F)ccc2=O)c1)c1ccc(Cl)cc1,.,.,.,.,.,.
CC(C)COc1ccc(S(=O)(=O)NNC(=O)c2cc3ccccc3o2)cc1,.,43,.,.,.,.
Cc1nnc(NC(=O)Nc2ccc(Cl)cc2Cl)s1,/,/,/,.,/,.
CCCCOc1ncnc2c1[nH]c1ccc(OCC)cc12,.,.,.,.,.,.
COc1ccccc1N1CCN(C(c2ccc(C)cc2)c2nnnn2C(C)C)CC1 (stereo unspecified),.,.,.,.,.,.
